Data on 4 compounds can be found in ChEMBL document CHEMBL1123006, “Synthesis and cytotoxic activity of hydroxylated derivatives of olivacine in relation with their biotransformation” (1985).

Assay [1] has as its system L1210. Kind of assay: Antitumor activity against L1210 leukemia cells expressed as dose concentration that reduces number of cells by 50% after 48 hrs exposure to drug. Format: functional. The conditions noted are these: Mus musculus, L1210, 48 h; read-out: ID50 (the source's name). The method in brief: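 L1210 leukemia cells grown in vitro with drug for 48 h; cell number counted against untreated control; ID50 taken as the concentration cutting cell number by 50%.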

Assay [2] relates to Mus musculus. Kind of assay: Cytotoxicity against L1210 leukemia cells administered through intraperitoneal route in mice. The format is functional.
Assay [3] has as its system Mus musculus. Kind of assay: Highest nonlethal dose against mice administered through intraperitoneal route. The format is functional.
Assay [4] is filed under the species Rattus norvegicus. Kind of assay: Phenobarbital induced rat hepatic microsomal hydroxylation in vitro. The format is functional. The conditions noted are these: Liver. In a few lines:
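Liver microsomes from male Sprague–Dawley rats given phenobarbital 80 mg/kg/day ip in 0.9% NaCl for 3 days, killed 2 days after last dose. Microsomes 0.5 mg protein/mL in Tris-HCl 0.02 M pH 7.4 with 1.15% KCl; olivacine acetate at five levels, 5–50 µM; NADPH 1 mg/mL; 37 °C, 5 min. Butanol extract, HPLC; Km/Vmax by Lineweaver-Burk; two rats.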

Assay [5] concerns L1210. Put plainly: Antitumor efficiency against L1210 leukemia cells expressed as % increase in life span (ILS) 24 hrs after ip grafting (10e5 cells). The format is functional, Mus musculus. In a few lines:
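DBA/2 mice given 10^5 L1210 cells intraperitoneally, then a single ip drug dose 24 h later. ILS = (median survival of treated − median survival of controls) / median survival of controls × 100.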

The species named for assay [6] is Rattus norvegicus. Kind of assay: Benzo[a]pyrene induced rat hepatic microsomal hydroxylation in vitro. The conditions noted are these: Liver. The format is functional. In a few lines: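 Liver microsomes from male Sprague–Dawley rats given benzo[a]pyrene 20 mg/kg/day ip in sunflower oil for 2 days, killed 2 days after last dose. Microsomes 0.5 mg protein/mL in Tris-HCl 0.02 M pH 7.4 with 1.15% KCl; olivacine acetate at five levels, 5–50 µM; NADPH 1 mg/mL; 37 °C, 5 min. Butanol extract, HPLC; Km/Vmax by Lineweaver-Burk; two rats.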

For assay [7], the species on record is Rattus norvegicus. Put plainly: Non induced rat hepatic microsomal hydroxylation in vitro. Format: functional. The conditions noted are these: Liver. The method in brief:
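Liver microsomes from male Sprague–Dawley rats given only vehicle ip (sunflower oil or 0.9% NaCl). Microsomes 0.5 mg protein/mL in Tris-HCl 0.02 M pH 7.4 with 1.15% KCl; olivacine acetate at five levels, 5–50 µM; NADPH 1 mg/mL; 37 °C, 5 min. Butanol extract, HPLC; Km/Vmax by Lineweaver-Burk; two rats.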

Molecules are shown by their SMILES.

`Cc1c2ccncc2c(C)c2c1[nH]c1ccccc12` [ELLIPTECINE]: the IC50 in the assay on L1210 [1] stood at 990 nM. The compound further displayed an LD0 with Mus musculus [2] of 50 mg/kg.

Usually Km stands for the substrate concentration at which the rate is half of its maximum. What is called Vmax is the rate approached at saturating substrate. As a reminder, the ILS is the gain in survival time of treated over control animals, in per cent. A higher ILS goes with much gain in survival. On to `Cc1nccc2c(C)c3[nH]c4ccc(O)cc4c3cc12`, for which the IC50 in the assay on L1210 [1] was 60 nM. In the assay with Mus musculus [3], the LD0 came to 50 mg/kg. Further, the Km stood at 40 µM in the assay listed under Rattus norvegicus [4], 22.2 µM in the assay listed under Rattus norvegicus [6] and 25 µM in the assay filed under Rattus norvegicus [7]. The maximal velocity (Vmax) was 1.28 nM/min in the assay filed under Rattus norvegicus [4], 7.14 nM/min in the assay filed under Rattus norvegicus [6] and 0.58 nM/min in the assay filed under Rattus norvegicus [7]. For the same compound, in the assay on L1210 [5], the ILS is 39%.

With `Cc1nccc2c(C)c3[nH]c4c(O)cccc4c3cc12`, in the assay on L1210 [1], the IC50 is 12800 nM. Further, the Km turned out to be 41.4 µM in the assay filed under Rattus norvegicus [4], 29 µM in the assay filed under Rattus norvegicus [6] and 29.4 µM in the assay filed under Rattus norvegicus [7].

For the compound `Cc1nccc2c(C)c3[nH]c4ccccc4c3cc12`, the IC50 in the assay with L1210 [1] is 2030 nM. This compound also returned an increase in life span (ILS) with L1210 [5] of 35%. In the assay on Mus musculus [2], this compound yielded an LD0 of 250 mg/kg.
